Data set [1] deals with U-87 MG. The experiment in a line: Antiproliferative activity against human U-87 MG cells assessed as cell viability at 50 uM measured after 24 to 48 hrs by MTT assay relative to control. The following applies: time 24-48 hrs, read-out: Activity. In kind it is functional, U-87MG ATCC. A digest of the protocol:
(§1)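 Cells seeded per well 24 h before treatment: HEK293 at 5.10^4, MCF7 at 4.10^4, U87MG at 10^5. Compounds were dissolved in DMSO (less than 1%) and diluted in DMEM, then incubated 24 and 48 h. Cells were washed with D-PBS and given MTT (from a 5 mg/mL stock) for 4 h, dissolved in DMSO, read at 540 nm. % viability = sample/control absorbance ×100. At least three independent experiments.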

Data set [2] addresses Adenosine receptor A2a (Homo sapiens) (UniProt P29274). Description: Displacement of [3H]ZM241385 from recombinant human A2A adenosine receptor expressed in HEK293 cell membranes at 1 uM measured after 60 mins by liquid scintillation counting method relative to control. The settings on record: Membrane. A digest of the protocol: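 HEK293 membranes expressing hA2A (20 μg/tube) were incubated with 15 nM [3H]ZM241385 and 1 μM test compound for 60 min at 25°C in 50 mM Tris-HCl, pH 7.4, 10 mM MgCl2. The reaction was stopped by GF/B filtration, followed by scintillation counting. Read-out was percent inhibition of specific binding.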

Data set [3] deals with U-87 MG. Description: Antiproliferative activity against human U-87 MG cells assessed as cell viability at 100 uM measured after 24 to 48 hrs by MTT assay relative to control. In kind it is functional, U-87MG ATCC. The following applies: time 24-48 hrs, read-out: Activity. A digest of the protocol:
as §1

The test system of data set [4] is U-87 MG. Description: Antiproliferative activity against human U-87 MG cells assessed as cell viability at 5 uM measured after 24 to 48 hrs by MTT assay relative to control. The class given is functional, U-87MG ATCC. The following applies: time 24-48 hrs, read-out: Activity. A digest of the protocol:
as §1

Data set [5] has as its system U-87 MG. Description: Antiproliferative activity against human U-87 MG cells assessed as cell viability at 10 uM measured after 24 to 48 hrs by MTT assay relative to control. In kind it is functional, U-87MG ATCC. The following applies: time 24-48 hrs, read-out: Activity. A digest of the protocol:
as §1

The subject of data set [6] is U-87 MG. The experiment in a line: Antiproliferative activity against human U-87 MG cells assessed as reduction in cell viability measured after 24 to 48 hrs by MTT assay. In kind it is functional, cell-based, U-87MG ATCC. A digest of the protocol:
as §1

Data set [7] deals with T1, Adenosine receptor A1 (Homo sapiens) (UniProt P30542).
T1 sequence (whole entry): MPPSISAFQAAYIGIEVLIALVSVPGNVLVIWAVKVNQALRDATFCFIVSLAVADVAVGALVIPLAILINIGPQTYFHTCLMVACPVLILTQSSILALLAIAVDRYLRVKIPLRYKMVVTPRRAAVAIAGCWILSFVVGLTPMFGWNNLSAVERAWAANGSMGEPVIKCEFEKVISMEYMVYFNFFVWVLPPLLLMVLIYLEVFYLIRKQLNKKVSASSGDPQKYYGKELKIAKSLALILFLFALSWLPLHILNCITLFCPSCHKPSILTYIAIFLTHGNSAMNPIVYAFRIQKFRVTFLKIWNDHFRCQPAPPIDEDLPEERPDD
Description: Displacement of [3H]DPCPX from recombinant human A1 adenosine receptor expressed in CHO cell membranes at 1 uM measured after 60 mins by liquid scintillation counting method relative to control. The following applies: Membrane. A digest of the protocol: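 Membranes from CHO cells expressing recombinant hA1 (40 μg/tube) were incubated with 2 nM [3H]DPCPX and test compound at 1 μM in 50 mM Tris-HCl (pH 7.4, 10 mM MgCl2) for 60 min at 25°C. Bound radioligand was separated by GF/B filtration and counted by liquid scintillation. Results are given as percent inhibition of specific binding.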

Data set [8] in a line: Cytotoxicity against HEK293 cells assessed as cell viability at 100 uM measured after 24 to 48 hrs by MTT assay relative to control. In kind it is cell-based. The settings on record: human, HEK293 cells, time 24-48 hrs, read-out: Activity. A digest of the protocol:
as §1

The target of data set [9] is 3',5'-cyclic-AMP phosphodiesterase 4B (Homo sapiens, UniProt Q07343). The experiment in a line: Inhibition of recombinant human PDE4B using […] as substrate measured after 90 mins by colorimetric assay. The gist of the method:
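Recombinant human PDE4 was incubated with 0.5 μM 5′-cGMP plus 5′-nucleotidase for 90 min at 30°C. The reaction was stopped with termination buffer for 20 min at room temperature, and released phosphate was read at OD 620 nm. IC50 was determined from 6 inhibitor concentrations. Compound stocks were in DMSO (less than 1%), with at least triplicate runs, mean ± SD.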

Data set [10] relates to MCF7. The experiment in a line: Antiproliferative activity against human MCF7 cells assessed as reduction in cell viability measured after 24 to 48 hrs by MTT assay. The class given is functional, cell-based. The gist of the method: as §1
Data set [11] has as its system HEK293. The experiment in a line: Cytotoxicity against HEK293 cells assessed as reduction in cell viability measured after 24 to 48 hrs by MTT assay. The following applies: Homo sapiens. In kind it is cell-based. A digest of the protocol: as §1

3',5'-cyclic-AMP phosphodiesterase 4B, sequence (Q07343 whole entry): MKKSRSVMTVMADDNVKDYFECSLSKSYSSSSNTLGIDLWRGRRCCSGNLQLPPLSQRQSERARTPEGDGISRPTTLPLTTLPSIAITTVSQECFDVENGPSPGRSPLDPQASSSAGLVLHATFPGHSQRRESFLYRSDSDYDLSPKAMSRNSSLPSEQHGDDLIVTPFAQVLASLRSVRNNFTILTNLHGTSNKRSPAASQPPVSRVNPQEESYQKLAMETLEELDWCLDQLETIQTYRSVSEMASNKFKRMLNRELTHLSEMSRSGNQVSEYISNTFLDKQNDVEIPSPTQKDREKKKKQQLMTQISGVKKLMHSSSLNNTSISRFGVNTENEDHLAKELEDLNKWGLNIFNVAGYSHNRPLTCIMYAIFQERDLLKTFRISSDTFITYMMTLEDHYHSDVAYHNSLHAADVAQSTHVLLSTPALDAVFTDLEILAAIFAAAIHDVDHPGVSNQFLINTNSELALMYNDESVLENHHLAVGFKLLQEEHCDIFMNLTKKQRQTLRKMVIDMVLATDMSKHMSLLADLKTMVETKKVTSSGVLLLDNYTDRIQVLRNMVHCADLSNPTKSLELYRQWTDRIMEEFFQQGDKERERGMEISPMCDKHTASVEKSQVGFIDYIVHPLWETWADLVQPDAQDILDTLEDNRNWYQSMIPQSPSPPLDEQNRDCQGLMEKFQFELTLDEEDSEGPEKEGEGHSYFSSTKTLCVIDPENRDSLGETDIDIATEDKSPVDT
Adenosine receptor A2a (Homo sapiens), sequence (P29274 whole entry): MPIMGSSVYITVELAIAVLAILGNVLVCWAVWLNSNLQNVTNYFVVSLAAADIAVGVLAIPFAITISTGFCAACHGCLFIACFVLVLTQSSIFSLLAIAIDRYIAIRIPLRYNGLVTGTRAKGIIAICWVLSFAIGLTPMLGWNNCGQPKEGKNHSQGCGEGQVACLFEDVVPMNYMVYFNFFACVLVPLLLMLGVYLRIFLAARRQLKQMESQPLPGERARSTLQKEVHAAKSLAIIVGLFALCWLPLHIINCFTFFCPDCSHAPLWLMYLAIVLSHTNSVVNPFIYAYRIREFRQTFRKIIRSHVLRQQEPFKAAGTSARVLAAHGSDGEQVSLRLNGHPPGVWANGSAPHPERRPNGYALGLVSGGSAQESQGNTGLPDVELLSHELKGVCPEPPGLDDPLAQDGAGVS

For `COc1ccc(-c2nc(SCC(=O)c3sc(-c4ccccc4)nc3C)nc(N)c2C#N)cc1`, the viability at 50 µM in data set [1] amounted to 33.8%. The inhibition in data set [2] was 0.8%; in [7], -4.6%. In addition, the viability at 100 µM in data set [3] was 17.2%; in data set [8] it was over 50%. For the same molecule, the viability at 5 µM in data set [4] turned out to be 68.8%. Also, the viability at 10 µM in data set [5] stood at 60.8%. The IC50 was 14 µM in data set [6], 33.1 µM in data set [9] and 27.2 µM in [10].

In the case of `COc1ccc(-c2nc(C)c(C(=O)CSc3nc(-c4ccc(OC)c(OC)c4)c(C#N)c(=O)[nH]3)s2)cc1`, in data set [1], the viability at 50 µM came to 22.2%. The inhibition amounted to 8.5% in data set [2] and 2.5% in [7]. For the same molecule, the viability at 100 µM in [3] was found to be 5.39%. Besides, the viability at 5 µM in data set [4] was 81.2%. Moreover, in [5], the viability at 10 µM worked out at 57.6%. The IC50 in data set [11] amounted to 23.3 µM; in data set [6], 12.5 µM; in data set [9] it was 17.1 µM; in data set [10] it was 24 µM.

With `COc1ccc(-c2nc(SCC(=O)c3sc(-c4ccccc4)nc3C)[nH]c(=O)c2C#N)cc1OC`, in [1], the viability at 50 µM was found to be 21.4%. Moreover, the values for the inhibition in data set [2] and in data set [7] were 12% and 10%, respectively. The viability at 100 µM in [3] was 6.48%. For the same molecule, the viability at 5 µM in data set [4] came to 80.8%. The viability at 10 µM in data set [5] came to 69.8%. The IC50 in [11] is 91.8 µM; in data set [6] it was 15.3 µM; in [9] it was over 100 µM; in [10], 63.7 µM.

Turning to `COc1ccc(-c2nc(SCC(=O)c3sc(-c4ccc(Cl)cc4)nc3C)nc(N)c2C#N)cc1`, the viability at 50 µM in data set [1] was 17.8%. Besides, the viability at 100 µM in data set [3] was 0.79%; in data set [8] it was over 50%. Besides, in [4], the viability at 5 µM was determined as 69.7%. Moreover, the viability at 10 µM in [5] was determined as 64.5%. The IC50 amounted to 10.6 µM in data set [6], 18.1 µM in data set [9] and 10.1 µM in [10]. Further, in data set [7], the inhibition amounted to 1.2%.

As to `Cc1nc(-c2ccc(Cl)cc2)sc1C(=O)CSc1nc(N)c(C#N)c(-c2ccc(Cl)cc2)n1`, the viability at 50 µM in [1] worked out at 15.5%. Besides, the inhibition was 1.8% in data set [2] and -3.7% in data set [7]. Moreover, the viability at 100 µM in data set [3] was 1.65%. Also, in data set [4], the viability at 5 µM was 46.1%. The viability at 10 µM in data set [5] turned out to be 37.3%. Also, the IC50 in data set [11] came out at 73 µM; in data set [6], 3.42 µM; in data set [9], 24.1 µM; in data set [10] it was 12.5 µM.

Consider `Cc1nc(-c2ccccc2)sc1C(=O)CSc1nc(N)c(C#N)c(-c2ccc(Cl)cc2)n1`, for which the viability at 50 µM in [1] was determined as 44.3%. Further, in data set [2], the inhibition was -9.9%. The viability at 100 µM in [3] was 17.1%; in [8] it was over 50%. The viability at 5 µM in [4] was 62.9%. Further, the viability at 10 µM in data set [5] turned out to be 58.8%. The concentration for half-maximal inhibition (IC50) in [6] came to 10.8 µM; in data set [9] it was 32.3 µM; in data set [10], 20.2 µM.

As for `COc1ccc(-c2nc(C)c(C(=O)CSc3nc(N)c(C#N)c(-c4ccc(Cl)cc4)n3)s2)cc1`, the viability at 50 µM in data set [1] worked out at 23.1%. Further, the inhibition was -7.1% in data set [2] and 1.1% in data set [7]. For the same molecule, in [3], the viability at 100 µM came out at 3.9%. Besides, the viability at 5 µM in data set [4] was 51.4%. The viability at 10 µM in data set [5] stood at 44%. For the same molecule, the half-inhibitory concentration (IC50) in [11] is 39.2 µM; in data set [6], 4.54 µM; in [9] it was 0.97 µM; in [10], 11.2 µM.

`Cc1nc(-c2ccccc2)sc1C(=O)CSc1nc(N)c(C#N)c(-c2ccccc2)n1`: the viability at 50 µM in [1] was 26.3%. In addition, the inhibition in [2] amounted to 6.5%; in data set [7], 9.5%. In addition, the viability at 5 µM in data set [4] worked out at 103%. The viability at 10 µM in data set [5] was 93%. Besides, the half-inhibitory concentration (IC50) was 46.7 µM in data set [11], 28.9 µM in [6], over 100 µM in data set [9] and 30.1 µM in data set [10].

For the origin of these results see ChEMBL document CHEMBL4706654, “Novel cyanothiouracil and cyanothiocytosine derivatives as concentration-dependent selective inhibitors of U87MG glioblastomas: Adenosine receptor binding and potent PDE4 inhibition” (Eur J Med Chem, 2021).
